# Test results: ChEMBL document CHEMBL1123589, “Phenylpiperazine-based radiopharmaceuticals for brain imaging. 3. Synthesis and evaluation of radioiodinated 1-alkyl-4-phenylpiperazines” (J Med Chem, 1987)
# Legend:
# Details in all cases: in vivo
# [1] = tested on: Rattus norvegicus; test: The biodistribution of the [125I]-labeled compound in rats after intravenous injection was evaluated in kidney at 0.25 hr; value ranges from 0.37-0.45 (ID.kg/g); assay type: ADME, organism-based
# Summary of the method: (§1)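 Male Sprague-Dawley rats (250–300 g), under ether anesthesia, given 10–15 μCi of the NCA ¹²⁵I-labeled agent iv in 0.1 mL saline. Groups of N = 3 were killed at 0.25, 1 or 4 h. Blood and tissues were removed, weighed and counted in a γ-well scintillation counter. Values are mean % ID·kg/g (range).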
# [2] = tested on: Rattus norvegicus; test: The biodistribution of the [125I]-labeled compound in rats after intravenous injection was evaluated in liver at 1.00 hrs; value ranges from 0.34-0.44 (ID.kg/g); assay type: ADME, organism-based; summary of the method: as §1
# [3] = tested on: Rattus norvegicus; test: The biodistribution of the [125I]-labeled compound in rats after intravenous injection was evaluated in adrenal at 4.00 hrs; value ranges from 0.90-0.97 (ID.kg/g); assay type: ADME, organism-based
# Summary of the method: (§2)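 Male Sprague-Dawley rats (250–300 g) under ether anesthesia were given an iv injection of no-carrier-added 125I-labelled agent (10–15 μCi in 0.1 mL saline). The agent was iodinated with chloramine-T in acetate buffer and purified by C-18 HPLC. Groups of N = 3 were killed at 0.25, 1 and 4 h. Blood and tissues were weighed and γ-counted. Values are % ID·kg/g, mean (range).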
# [4] = tested on: Rattus norvegicus; test: The biodistribution of the [125I]-labeled compound in rats after intravenous injection was evaluated in kidney at 1.00 hrs; value ranges from 0.29-0.35 (ID.kg/g); assay type: ADME, organism-based; summary of the method: as §1
# [5] = tested on: Rattus norvegicus; test: The biodistribution of the [125I]-labeled compound in rats after intravenous injection was evaluated in blood at 4.00 hrs (ID.kg/g); assay type: ADME, organism-based; summary of the method: as §2
# [6] = tested on: Rattus norvegicus; test: The biodistribution of the [125I]-labeled compound in rats after intravenous injection was evaluated in kidney at 4.00 hrs; value ranges from 0.18-0.23 (ID.kg/g); assay type: ADME, organism-based; summary of the method: as §1
# [7] = tested on: Rattus norvegicus; test: The biodistribution of the [125I]-labeled compound in rats after intravenous injection was evaluated in liver at 0.25 hr; value ranges from 0.19-0.27 (ID.kg/g); assay type: ADME, organism-based; summary of the method: as §1
# [8] = tested on: Rattus norvegicus; test: The biodistribution of the [125I]-labeled compound in rats after intravenous injection was evaluated in heart at 0.25 hrs; value ranges from 0.11-0.15 (ID.kg/g); assay type: ADME, organism-based; summary of the method: as §2
# [9] = tested on: Rattus norvegicus; test: The biodistribution of the [125I]-labeled compound in rats after intravenous injection was evaluated in brain at 1.00 hrs; value ranges from 0.23-0.32 (ID.kg/g); assay type: ADME, organism-based; summary of the method: as §2
# [10] = tested on: Rattus norvegicus; test: The biodistribution of the [125I]-labeled compound in rats after intravenous injection was evaluated in muscle at 4.00 hrs (ID.kg/g); assay type: ADME, organism-based, Muscle tissue
# Summary of the method: (§3)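 Male Sprague-Dawley rats (250–300 g) under ether anesthesia given iv 0.1 mL saline containing 10–15 μCi of NCA ¹²⁵I-labeled agent (chloramine-T iodination, HPLC-purified). Groups of 3 killed at 0.25, 1 and 4 h. Blood and tissues excised, weighed and γ-counted. Values are mean (range) of % injected dose × body mass (kg) per gram of tissue.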
# [11] = tested on: Rattus norvegicus; test: The biodistribution of the [125I]-labeled compound in rats after intravenous injection was evaluated in blood at 0.25 hrs (ID.kg/g); assay type: ADME, organism-based; summary of the method: as §2
# [12] = tested on: Rattus norvegicus; test: The biodistribution of the [125I]-labeled compound in rats after intravenous injection was evaluated in adrenal at 1.00 hrs; value ranges from 0.83-0.85 (ID.kg/g); assay type: ADME, organism-based; summary of the method: as §2
# [13] = tested on: Rattus norvegicus; test: The biodistribution of the [125I]-labeled compound in rats after intravenous injection was evaluated in heart at 4.00 hrs; value ranges from 0.05-0.06 (ID.kg/g); assay type: ADME, organism-based; summary of the method: as §1
# [14] = tested on: Rattus norvegicus; test: The biodistribution of the [125I]-labeled compound in rats after intravenous injection was evaluated in liver at 4.00 hrs; value ranges from 0.42-0.55 (ID.kg/g); assay type: ADME, organism-based; summary of the method: as §1
# [15] = tested on: Rattus norvegicus; test: The biodistribution of the [125I]-labeled compound in rats after intravenous injection was evaluated in muscle at 0.25 hrs (ID.kg/g); assay type: ADME, organism-based, Muscle tissue; summary of the method: as §3
# [16] = tested on: Rattus norvegicus; test: The biodistribution of the [125I]-labeled compound in rats after intravenous injection was evaluated in lung at 0.25 hrs; value ranges from 0.55-0.57 (ID.kg/g); assay type: ADME, organism-based; summary of the method: as §1
# [17] = tested on: Rattus norvegicus; test: The biodistribution of the [125I]-labeled compound in rats after intravenous injection was evaluated in lung at 1.00 hrs; value ranges from 0.33-0.37 (ID.kg/g); assay type: ADME, organism-based; summary of the method: as §1
# [18] = tested on: Rattus norvegicus; test: The biodistribution of the [125I]-labeled compound in rats after intravenous injection was evaluated in brain at 0.25 hrs (ID.kg/g); assay type: ADME, organism-based; summary of the method: as §2
# [19] = tested on: Rattus norvegicus; test: The biodistribution of the [125I]-labeled compound in rats after intravenous injection was evaluated in blood at 1.00 hrs (ID.kg/g); assay type: ADME, organism-based; summary of the method: as §2
# [20] = tested on: Rattus norvegicus; test: The biodistribution of the [125I]-labeled compound in rats after intravenous injection was evaluated in lung at 4.00 hrs; value ranges from 0.19-0.25 (ID.kg/g); assay type: ADME, organism-based; summary of the method: as §1
# [21] = tested on: Rattus norvegicus; test: The biodistribution of the [125I]-labeled compound in rats after intravenous injection was evaluated in fat at 0.25 hr (ID. kg/g); assay type: ADME, organism-based, Adipose tissue; summary of the method: as §2
# [22] = tested on: Rattus norvegicus; test: The biodistribution of the [125I]-labeled compound in rats after intravenous injection was evaluated in muscle at 1.00 hrs (ID.kg/g); assay type: ADME, organism-based, Muscle tissue; summary of the method: as §3
# [23] = tested on: Rattus norvegicus; test: The biodistribution of the [125I]-labeled compound in rats after intravenous injection was evaluated in heart at 1.00 hrs (ID.kg/g); assay type: ADME, organism-based; summary of the method: as §2
# [24] = tested on: Rattus norvegicus; test: The biodistribution of the [125I]-labeled compound in rats after intravenous injection was evaluated in fat at 1.00 hrs (ID.kg/g); assay type: ADME, organism-based, Adipose tissue; summary of the method: as §2
# [25] = tested on: Rattus norvegicus; test: The biodistribution of the [125I]-labeled compound in rats after intravenous injection was evaluated in thyroid at 0.25 hrs; value ranges from 1.12-1.29 (ID.kg/g); assay type: ADME, organism-based, Thyroid gland; summary of the method: as §3
# [26] = tested on: Rattus norvegicus; test: The biodistribution of the [125I]-labeled compound in rats after intravenous injection was evaluated in adrenal at 0.25 hrs; value ranges from 0.58-0.61 (ID.kg/g); assay type: ADME, organism-based; summary of the method: as §2
# [27] = tested on: Rattus norvegicus; test: The biodistribution of the [125I]-labeled compound in rats after intravenous injection was evaluated in thyroid at 4.00 hrs; value ranges from 3.21-5.02 (ID.kg/g); assay type: ADME, organism-based, Thyroid gland; summary of the method: as §3
# [28] = tested on: Rattus norvegicus; test: The biodistribution of the [125I]-labeled compound in rats after intravenous injection was evaluated in thyroid at 1.00 hrs; value ranges from 1.22-1.36 (ID.kg/g); assay type: ADME, organism-based, Thyroid gland; summary of the method: as §3
# [29] = tested on: Rattus norvegicus; test: The biodistribution of the [125I]-labeled compound in rats after intravenous injection was evaluated in fat at 4.00 hrs (ID.kg/g); assay type: ADME, organism-based, Adipose tissue; summary of the method: as §2
# [30] = tested on: Rattus norvegicus; test: The biodistribution of the [125I]-labeled compound in rats after intravenous injection was evaluated in brain at 4.00 hrs; value ranges from 0.17-0.21 (ID.kg/g); assay type: ADME, organism-based; summary of the method: as §2
smiles,measurement,setting,value
CC(C)CN1CCN(c2ccc(I)cc2)CC1,Biodistribution,[1],0.45%
same,Biodistribution,[2],0.44%
same,Biodistribution,[3],0.97%
same,Biodistribution,[4],0.35%
same,Biodistribution,[5],0.01 % ID·kg/g
same,Biodistribution,[6],0.23%
same,Biodistribution,[7],0.27%
same,Biodistribution,[8],0.15%
same,Biodistribution,[9],0.32%
same,Biodistribution,[10],0.03 %ID·kg/g
same,Biodistribution,[11],0.01 % ID·kg/g
same,Biodistribution,[12],0.85%
same,Biodistribution,[13],0.07%
same,Biodistribution,[14],0.55%
same,Biodistribution,[15],0.03 % ID·kg/g
same,Biodistribution,[16],0.57%
same,Biodistribution,[17],0.37%
same,Biodistribution,[18],0.25%
same,Biodistribution,[19],0.01 % ID·kg/g
same,Biodistribution,[20],0.25%
same,Biodistribution,[21],0.02 % ID·kg/g
same,Biodistribution,[22],0.02 %ID·kg/g
same,Biodistribution,[23],0.09%
same,Biodistribution,[24],0.02 % ID·kg/g
same,Biodistribution,[25],1.29%
same,Biodistribution,[26],0.61%
same,Biodistribution,[27],5.02%
same,Biodistribution,[28],1.36%
same,Biodistribution,[29],0.04%
same,Biodistribution,[30],0.21%
